# Assay outcomes as filed in PubChem BioAssay.
# Rows were chosen to be rich in hits. Some 4.6% of all compounds tested hit in one or more screens of this group.
# Hck Nef HTS: blocks Nef-activated human Hck kinase. AID 463187. Recombinant Hck-YEEI plus Nef, Z-Lyte FRET kinase assay. actives 0.68% (n = 220,000). inhibition, % at 20 µM;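 active means Hck-Nef kinase inhibition above about 50%, limit read from the data; inactive means inhibition below that limit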;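 further: 0% = DMSO with Hck plus Nef and 100% = Hck alone without Nef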
# RAM network inh: yeast RAM network inhibition; S. cerevisiae dse1pr::URA3 reporter, 5-FOA growth OD615, 2 d; analog-sensitive cbk1-as2 kinase mutant strain; inhibition, % at 50 µM; actives 1.8% (n = 190,000); AID 868;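 active means inhibition above a set limit, 3 SD over mean compound inhibition, cut at about 8.4% in these data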;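 further: 0% = DMSO-only wells with no growth and 100% = 10 µM 1-NA-PP1 full growth; inhibition rescues growth on 5-FOA so higher OD means more RAM inhibition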
# Arbovirus anti: arbovirus infection inhibition | arbovirus infection cell-based antiviral screen | actives 0.37% (n = 200,000) | AID 1251 | inhibition, % at 10 µM; in the data active means inhibition above about 30%
# WT yeast gro inh: growth inhibition of WT yeast, mitochondrial fusion screen; AID 1362; actives 2.1% (n = 190,000); inhibition, % at 10 µM; mitochondrial fusion phenotypic screen, WT strain; in the data active means inhibition above about 58%; tested in S. cerevisiae
# Biofilm kill mix: mixture kills Candida albicans biofilm cells. inhibition, % at 7.6 µM. C. albicans biofilm persisters + clotrimazole, fluorescence viability; primary screen in compound mixtures of four per well. actives 0.02% (n = 120,000). AID 1242;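 active means inhibition above 30.3% in the primary screen of four-compound pools, then above 30% when the compound was retested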;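 further: compounds exposed to preformed 24 h biofilms for 48 h; 0% = untreated biofilm control and 100% = clotrimazole plus chlorhexidine kill blank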
#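 Probe or stimulus – Clotrimazole 50 µg/mL co-treatment · System – C. albicans biofilms · Schedule – 24 h biofilm formation, then 48 h compound exposure, 37 °C · Evaluation – percent inhibition of biofilm viability · Technique – 2-h Alamar Blue fluorescence, 535/590 nm excitation/emission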
# NCF1 inh: inhibitors of human p47phox binding | p47phox/p22phox peptide binding, fluorescence polarization, 2 h | P14598 | inhibition, % at 24.7 µM | AID 1274 | actives 0.53% (n = 220,000);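 active means inhibition above about 30%, limit read from the data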;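 further: 0% = p47phox with labelled peptide and 100% = labelled peptide alone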
# Target sequence (P14598 whole entry, looked up): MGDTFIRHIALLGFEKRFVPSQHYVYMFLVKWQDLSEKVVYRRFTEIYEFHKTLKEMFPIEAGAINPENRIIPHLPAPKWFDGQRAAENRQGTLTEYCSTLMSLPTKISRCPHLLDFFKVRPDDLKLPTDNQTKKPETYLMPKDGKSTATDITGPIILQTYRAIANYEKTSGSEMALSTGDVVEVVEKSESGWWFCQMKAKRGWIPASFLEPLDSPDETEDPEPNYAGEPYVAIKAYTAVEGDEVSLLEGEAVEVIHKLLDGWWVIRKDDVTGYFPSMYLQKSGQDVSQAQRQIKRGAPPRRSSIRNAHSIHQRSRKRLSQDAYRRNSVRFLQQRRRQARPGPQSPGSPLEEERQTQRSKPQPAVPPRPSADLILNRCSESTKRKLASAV
# Numbers without * were called inactive; u = inconclusive; x = no result given.
SMILES,Hck Nef HTS,RAM network inh,Arbovirus anti,WT yeast gro inh,Biofilm kill mix,NCF1 inh
COc1cccc(/C=N/n2c(C)nc3ccccc32)c1OC,2,3,1,62*,x,3
O=C1Nc2cc(Cl)ccc2C1(N1CCNCC1)C(F)(F)F (stereo not given),3,1,-7,9,x,-11
CC(C)(c1ccccc1)c1ccc(OCCn2cnc3ccccc3c2=O)cc1,2,8.7*,-34,x,x,-4
Cc1nn(-c2nc3ccccc3[nH]2)c(=O)c2ccccc12,22,-1,-31,91*,7,-6
CN1CCN(c2cc(N3CCc4ccccc4C3)c(F)cc2[N+](=O)[O-])CC1,1,1,-44,87*,14,-4
CCN1c2ccccc2-c2nc3ccccc3n2C1c1cccs1 (stereo not given),20,2,1,64*,19,-11
CCC(c1nnnn1C(C)(C)C)N1CCN(C2CCCC2)CC1 (stereo not given),0,2,3,6,x,-3
COc1ccccc1Nc1nc(N)nc(CCl)n1,15,x,x,x,23,-4
COc1ccc(C(CCc2ccc(C)o2)NC(=O)Nc2ccc(OC)cc2OC)cc1 (stereo not given),1,10*,8,21,x,-2
O=C(/C=C/c1ccc(Cl)c([N+](=O)[O-])c1)Nc1ccc(N2CCCC2)cc1,4,2,-11,10,14,3
c1ccc(-c2noc(CC3CCCCC3)n2)nc1,16,-1,-10,10,2,-11
Cc1ccc(NC(=O)c2oc3ccc(S(=O)(=O)N4CCOCC4)cc3c2C)c(C)c1,4,9.4*,0,-8,12,-9
Fc1ccc(NC(=S)NCc2ccccc2Cl)cc1,2,1,8,15,15,0
O=C(c1ccc(-c2nnc(-c3ccccc3)o2)cc1)N1CCCCCC1,0,2,-6,65*,x,0
COc1ccc(N2CCN(C(=O)CC34CC5CC(CC(C5)C3)C4)CC2)c([N+](=O)[O-])c1,2,10.0*,-5,66*,16,5
O=C(Nc1ccc(NC(=S)NC(=O)c2ccccc2F)cc1)c1cccs1,36,5,-11,63*,-1,-10
CC(C)Oc1ccc(C(=O)NC2(C(F)(F)F)NC(=O)N(CCCc3ccccc3)C2=O)cc1 (stereo not given),2,0,-21,65*,15,-4
COc1cccc(S(=O)(=O)Nc2cccc(C(=O)N3CCCCCC3)c2)c1,-3,1,10,-16,11,-8
CC(C)Cn1c2c(c(O)c(C(=O)Nc3nc4ccccc4s3)c1=O)CCCC2,1,x,x,x,19,-8
CC(C)c1ccc(C2=C(O)c3ccccc3C(=O)C2=O)cc1,5,1,33*,-4,6,-3
COc1ccc(-c2cnnc(N/N=C/c3ccc(O)c(O)c3)n2)cc1,8,2,-26,8,8,-41
COc1ccc(OCc2nc(N)nc(Nc3ccccc3OC)n2)cc1,0,4,4,-7,x,99*
O=C1c2[nH]nc(-c3ccccc3O)c2C(c2ccc(F)cc2)N1CC1CCCO1 (stereo not given),0,6,33*,-1,x,-6
O=C(NCCCCc1ccccc1)C1CC(c2cc(C(F)(F)F)cc(C(F)(F)F)c2)=NO1 (stereo not given),28,x,x,x,14,-6
O=[N+]([O-])c1ccc(Cl)cc1NCCCN1CCOCC1,1,3,8,7,u,2
SMILES,Hck Nef HTS,RAM network inh,Arbovirus anti,WT yeast gro inh,Biofilm kill mix,NCF1 inh
CCOc1cccc2sc(Cl)nc12,-9,3,0,-6,16,-1
Cn1cc(CNC(=O)c2cc(-c3ccc(Br)cc3)nc3ccccc23)cn1,7,8.8*,-3,-5,-1,-10
COc1cc(CC(=O)OCC(=O)Nc2ccc3c(c2)OCO3)cc(OC)c1OC,19,1,2,-3,-7,1
CC(C)NC(=O)c1ccccc1-c1nc(-c2ccccc2Cl)no1,0,0,0,2,x,-22
Oc1ccccc1/C=N/n1cnn(Cc2ccccc2Cl)c1=S,7,8,-4,-4,13,-4
CCN1C(=O)C(CC(=O)Nc2ccc(Br)cc2)N(CCCc2ccccc2)C1=S (stereo not given),2,11*,-32,47,x,-12
NNc1nc2c(Cl)ccc(Cl)c2s1,5,4,29,19,15,1
Cc1ccc(-n2ncc3c(=O)n(CC#N)cnc32)cc1C,6,0,11,-4,x,-14
Cc1ccc2c(c1)c1c(n2CC(O)Cn2nc(C)c(Br)c2C)CCCC1 (stereo not given),2,0,-37,76*,x,-1
CC(=O)N1N=C(c2ccc(C)cc2)OC1c1ccc(Br)cc1 (stereo not given),24,3,2,63*,2,-12
CCCNC(=S)Nc1ccccc1,5,x,x,x,13,-4
CCCOc1ccc(CSCCNC(=S)Nc2ccccc2)cc1,2,1,0,67*,5,-10
Cc1nn(Cc2ccc(F)cc2)c(C)c1NC(=O)CCCn1nc([N+](=O)[O-])cc1C,1,1,7,17,17,2
Cc1ccc(C(=O)CSc2nnc(COc3cccc(C)c3)o2)cc1,1,9.9*,3,-1,x,-6
Cc1nnc(NC(=O)c2ccccc2NC(=O)c2ccccc2)s1,12,x,x,x,12,-4
CCc1nn(C(C)C(=O)N2CCN(Cc3ccccc3)CC2)c(=O)c2cc3occc3n12 (stereo not given),-2,0,-2,58*,x,-11
CCCNC(=O)c1c(N)n(-c2cc(OC)cc(OC)c2)c2nc3ccccc3nc12,23,2,7,13,x,4
CSC(=NCc1ccco1)NC#N,15,x,x,x,27,4
CCOC(=O)c1c(C)n(C)c2ccc(OCC(O)CN3CCN(C)CC3)cc12 (stereo not given),0,0,7,8,x,0
Cc1c(C(=O)NCc2cccs2)oc2ccc(S(=O)(=O)N3CCOCC3)cc12,-1,0,-13,3,x,-10
COc1ccccc1CN=Cc1[nH]c2ccc(Br)c(Cl)c2c1O,1,0,-1,67*,x,-10
CC(C)(C)NC(=O)c1ccccc1-c1nc(-c2ccccc2Cl)no1,4,2,-3,23,x,43*
CCOC(=O)C(=O)N1CCC(C(=O)OC)CC1,17,0,8,7,9,-6
CC(NC(=O)Cn1cccc1C(=O)c1ccccc1)c1ccc2c(c1)OCCO2 (stereo not given),-1,0,-7,5,-6,71*
COc1ccc(Cn2c(C)nnc2-c2cnn(C)c2N)cc1,22,1,3,-10,4,3
Cc1nn(CC(O)Cn2cnc3c2c(=O)n(C)c(=O)n3C)c(C)c1Br (stereo not given),4,1,-2,6,x,-10
